The record followed here is ChEMBL document CHEMBL3596123, “Identification of pyrazine-based TrkA inhibitors: design, synthesis, evaluation, and computational modeling studies” (Medchemcomm, 2014).

The target of test [1] is T1, High affinity nerve growth factor receptor (Homo sapiens, UniProt P04629). Description: Inhibition of human recombinant TrkA at 20 uM using ATP and 5FAM tagged TrkA peptide substrate incubated for 60 mins by microfluidics assay. A digest of the protocol: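 TrkA enzyme at 2 nM, preincubated with inhibitor 60 min with shaking in HEPES kinase buffer (MgCl2, DTT, Brij-35, Tween 20), then ATP (190 µM running) and 5FAM-labelled TrkA peptide (1.5 µM) added. Run to 10–20% conversion in no-inhibitor wells. Product/substrate peaks separated by microfluidic mobility-shift read. Single point at 20 µM inhibitor, quadruplicate.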
Target sequence in this assay (P04629 33-796 limits assumed): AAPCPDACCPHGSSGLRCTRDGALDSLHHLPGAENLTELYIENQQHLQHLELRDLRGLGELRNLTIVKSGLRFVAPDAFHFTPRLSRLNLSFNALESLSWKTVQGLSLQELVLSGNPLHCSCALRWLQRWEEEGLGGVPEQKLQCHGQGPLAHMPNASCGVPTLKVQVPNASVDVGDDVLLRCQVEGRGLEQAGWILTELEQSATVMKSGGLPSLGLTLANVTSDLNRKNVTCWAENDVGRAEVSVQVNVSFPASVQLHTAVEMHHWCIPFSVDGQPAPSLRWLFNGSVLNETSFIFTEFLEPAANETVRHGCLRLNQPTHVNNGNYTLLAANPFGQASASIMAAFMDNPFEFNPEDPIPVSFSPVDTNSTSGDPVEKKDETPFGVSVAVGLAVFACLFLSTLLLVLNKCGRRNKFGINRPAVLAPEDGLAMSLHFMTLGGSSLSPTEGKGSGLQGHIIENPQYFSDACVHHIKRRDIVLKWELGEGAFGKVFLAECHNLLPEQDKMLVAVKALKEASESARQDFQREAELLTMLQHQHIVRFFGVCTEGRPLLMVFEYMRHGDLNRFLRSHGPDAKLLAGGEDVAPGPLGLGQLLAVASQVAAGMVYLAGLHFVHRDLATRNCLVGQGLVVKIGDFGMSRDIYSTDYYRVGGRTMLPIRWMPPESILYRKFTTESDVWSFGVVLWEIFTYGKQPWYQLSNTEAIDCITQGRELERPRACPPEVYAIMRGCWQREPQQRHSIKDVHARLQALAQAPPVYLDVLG

The target in test [2] is T1, High affinity nerve growth factor receptor. Description: Inhibition of human recombinant TrkA using ATP and 5FAM tagged TrkA peptide substrate incubated for 60 mins by microfluidics assay. A digest of the protocol:
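TrkA enzyme at 2 nM, preincubated 60 min with inhibitor in HEPES/MgCl2/DTT kinase buffer. Reaction started with ATP 190 µM and 5FAM-TrkA peptide 1.5 µM (running). Twelve-point half-log series, 0.2 mM–0.632 nM final. Stopped at 10–20% conversion of uninhibited control. Phospho-product separated by microfluidic read. Curves fit to one-phase exponential decay, IC50 from the half-life, duplicate, mean ± SD.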
Target sequence in this assay (P04629 whole entry): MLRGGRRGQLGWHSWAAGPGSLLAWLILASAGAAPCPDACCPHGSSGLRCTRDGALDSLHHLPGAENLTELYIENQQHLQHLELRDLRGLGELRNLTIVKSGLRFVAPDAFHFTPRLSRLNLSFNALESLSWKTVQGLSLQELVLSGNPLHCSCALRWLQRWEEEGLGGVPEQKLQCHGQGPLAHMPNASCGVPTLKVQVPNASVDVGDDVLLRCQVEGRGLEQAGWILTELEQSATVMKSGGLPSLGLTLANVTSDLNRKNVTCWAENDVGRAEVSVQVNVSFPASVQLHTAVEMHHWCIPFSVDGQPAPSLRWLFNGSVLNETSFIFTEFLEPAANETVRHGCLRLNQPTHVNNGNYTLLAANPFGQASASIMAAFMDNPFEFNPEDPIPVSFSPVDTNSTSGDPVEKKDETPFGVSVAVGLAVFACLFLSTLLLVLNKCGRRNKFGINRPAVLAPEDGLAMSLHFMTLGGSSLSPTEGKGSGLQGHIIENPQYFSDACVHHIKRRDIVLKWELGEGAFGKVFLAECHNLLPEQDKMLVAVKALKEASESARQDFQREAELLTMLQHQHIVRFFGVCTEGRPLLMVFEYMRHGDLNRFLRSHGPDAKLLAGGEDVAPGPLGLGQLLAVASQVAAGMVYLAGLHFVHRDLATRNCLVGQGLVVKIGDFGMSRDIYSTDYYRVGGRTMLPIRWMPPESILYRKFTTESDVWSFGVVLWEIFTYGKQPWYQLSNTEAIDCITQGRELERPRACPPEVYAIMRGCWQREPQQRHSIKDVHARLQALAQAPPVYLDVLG

For test [3], the target named is T2, Ephrin type-B receptor 2 (Homo sapiens, UniProt P29323).
T2 sequence (P29323 whole entry): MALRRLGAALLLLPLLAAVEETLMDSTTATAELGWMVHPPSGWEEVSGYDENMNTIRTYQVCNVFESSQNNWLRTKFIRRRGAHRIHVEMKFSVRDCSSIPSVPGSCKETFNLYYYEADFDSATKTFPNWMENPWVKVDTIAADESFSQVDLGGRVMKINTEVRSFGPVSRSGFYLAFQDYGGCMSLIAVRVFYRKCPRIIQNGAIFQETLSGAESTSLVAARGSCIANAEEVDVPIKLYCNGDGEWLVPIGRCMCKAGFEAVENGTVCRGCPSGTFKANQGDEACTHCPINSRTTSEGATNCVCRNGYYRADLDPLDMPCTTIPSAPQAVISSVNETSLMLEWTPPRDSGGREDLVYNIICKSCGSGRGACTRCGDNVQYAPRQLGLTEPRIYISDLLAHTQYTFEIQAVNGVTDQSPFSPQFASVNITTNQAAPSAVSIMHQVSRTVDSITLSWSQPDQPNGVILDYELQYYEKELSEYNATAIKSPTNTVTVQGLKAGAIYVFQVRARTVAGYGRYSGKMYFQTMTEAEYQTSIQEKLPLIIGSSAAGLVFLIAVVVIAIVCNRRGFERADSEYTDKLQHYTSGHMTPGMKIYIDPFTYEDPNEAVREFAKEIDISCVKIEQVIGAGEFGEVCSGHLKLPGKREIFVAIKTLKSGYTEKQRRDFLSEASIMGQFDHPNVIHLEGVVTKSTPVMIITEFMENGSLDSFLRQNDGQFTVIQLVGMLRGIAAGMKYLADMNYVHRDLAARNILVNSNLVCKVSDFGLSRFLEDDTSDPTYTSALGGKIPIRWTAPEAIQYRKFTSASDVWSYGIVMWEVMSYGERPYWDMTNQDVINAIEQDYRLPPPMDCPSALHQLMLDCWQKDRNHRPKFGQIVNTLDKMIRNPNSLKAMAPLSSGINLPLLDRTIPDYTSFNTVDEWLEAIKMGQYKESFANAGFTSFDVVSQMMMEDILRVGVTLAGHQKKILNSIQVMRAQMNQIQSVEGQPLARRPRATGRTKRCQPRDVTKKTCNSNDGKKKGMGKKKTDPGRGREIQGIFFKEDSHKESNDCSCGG
Description: Inhibition of EphB2 (unknown origin) using ATP and 5FAM tagged TrkA peptide substrate incubated for 60 mins by microfluidics assay.

The target of test [4] is Vascular endothelial growth factor receptor 2 (Homo sapiens, UniProt P35968). Description: Inhibition of KDR (unknown origin) using ATP and 5FAM tagged TrkA peptide substrate incubated for 60 mins by microfluidics assay.
Chain of Vascular endothelial growth factor receptor 2 (P35968 whole entry): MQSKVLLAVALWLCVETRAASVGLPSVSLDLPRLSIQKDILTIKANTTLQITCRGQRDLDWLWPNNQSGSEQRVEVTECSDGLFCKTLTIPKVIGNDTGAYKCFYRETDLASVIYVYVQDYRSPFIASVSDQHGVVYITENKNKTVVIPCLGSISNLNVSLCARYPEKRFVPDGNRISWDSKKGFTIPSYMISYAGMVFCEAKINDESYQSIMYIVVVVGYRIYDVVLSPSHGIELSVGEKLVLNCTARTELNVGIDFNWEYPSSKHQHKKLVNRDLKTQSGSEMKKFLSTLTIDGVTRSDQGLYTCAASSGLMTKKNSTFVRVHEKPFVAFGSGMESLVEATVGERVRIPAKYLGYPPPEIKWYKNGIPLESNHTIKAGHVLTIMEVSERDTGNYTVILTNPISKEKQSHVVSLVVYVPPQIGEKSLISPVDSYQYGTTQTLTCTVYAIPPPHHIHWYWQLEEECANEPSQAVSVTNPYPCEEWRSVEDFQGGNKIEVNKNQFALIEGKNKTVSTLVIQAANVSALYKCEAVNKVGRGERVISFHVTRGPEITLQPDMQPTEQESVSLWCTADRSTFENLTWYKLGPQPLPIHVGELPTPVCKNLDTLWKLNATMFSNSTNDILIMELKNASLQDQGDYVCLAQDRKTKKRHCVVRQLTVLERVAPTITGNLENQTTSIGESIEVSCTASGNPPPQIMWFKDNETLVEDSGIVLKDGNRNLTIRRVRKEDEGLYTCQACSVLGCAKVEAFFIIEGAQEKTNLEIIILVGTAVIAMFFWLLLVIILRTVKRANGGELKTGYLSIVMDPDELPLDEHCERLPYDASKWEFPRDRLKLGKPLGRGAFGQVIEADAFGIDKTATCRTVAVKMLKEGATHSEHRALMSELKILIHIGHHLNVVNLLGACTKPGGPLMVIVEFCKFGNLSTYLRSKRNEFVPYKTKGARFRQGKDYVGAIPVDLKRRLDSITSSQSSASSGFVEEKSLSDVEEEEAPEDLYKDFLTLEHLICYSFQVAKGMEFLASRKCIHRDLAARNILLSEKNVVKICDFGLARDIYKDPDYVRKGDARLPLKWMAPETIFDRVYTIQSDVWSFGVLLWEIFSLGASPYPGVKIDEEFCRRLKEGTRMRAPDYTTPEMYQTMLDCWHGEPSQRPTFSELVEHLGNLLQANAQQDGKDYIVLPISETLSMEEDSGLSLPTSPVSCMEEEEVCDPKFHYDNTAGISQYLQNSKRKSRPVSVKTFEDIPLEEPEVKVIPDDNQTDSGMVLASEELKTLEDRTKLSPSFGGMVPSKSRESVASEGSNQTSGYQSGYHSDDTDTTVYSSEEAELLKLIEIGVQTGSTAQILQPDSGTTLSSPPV

The term inhibition denotes the relative decrease from the control value, in per cent. As a reminder, the IC50 is the concentration that inhibits the measured activity by half. For `CC(C)(C)c1cc(NC(=O)Nc2cccc(Oc3cncc(-c4ccc(S(C)(=O)=O)cc4)n3)c2)no1`, the inhibition in test [1] was found to be 96.5%. In addition, the 50% inhibitory concentration (IC50) in test [2] is 92 nM; in test [3] it was more than 2000 nM. Regarding `Cn1cc(-c2cncc(Oc3cccc(NC(=O)Nc4ccc(C(C)(C)C)cc4)c3)n2)cn1`, in test [1], the inhibition was found to be 86.9%.

With `COc1ccc(-c2cncc(Oc3cccc(NC(=O)Nc4cc(C(C)(C)C)on4)c3)n2)cc1`, in test [1], the inhibition is 98.6%. Further, the IC50 in test [2] was 47 nM; in test [3], more than 2000 nM; in test [4], more than 2000 nM.

For `Nc1ccc(-c2cncc(-c3ccsc3)n2)cc1`, in test [1], the inhibition was determined as 17%. On the same count and under the same terms, with `CC(C)(C)c1cc(NC(=O)Nc2cccc(Oc3cncc(-c4ccc(F)cc4)n3)c2)on1` the figure was 47.2%. Consider `CC(C)(C)c1cc(NC(=O)Nc2cccc(Oc3cncc(Cl)n3)c2)no1`, for which the 50% inhibitory concentration (IC50) in test [2] was more than 100000 nM. `Cn1cc(-c2cncc(Oc3cccc(NC(=O)Nc4cccc(C(F)(F)F)c4)c3)n2)cn1`: the inhibition in test [1] is 92%. For the same molecule, the concentration for half-maximal inhibition (IC50) in test [2] was found to be 530 nM. Regarding `Cn1cc(-c2cncc(-c3ccc(N)cc3)n2)cn1`, the inhibition in test [1] was 46%. For `CC(C)c1ccc(NC(=O)Nc2cccc(Oc3cncc(-c4cnn(C)c4)n3)c2)cc1`, in test [1], the inhibition came out at 56.3%. As to `COc1ccc(-c2cncc(Oc3cccc(NC(=O)Nc4cc(C(C)(C)C)nn4C)c3)n2)cc1`, the inhibition in test [1] amounted to 15.5%. Consider `Cn1cc(-c2cncc(-c3ccc(NC(=O)Nc4cc(C(C)(C)C)nn4C)cc3)n2)cn1`, for which, in test [1], the inhibition amounted to 99.7%. Also, the IC50 in test [2] amounted to 12 nM.

Regarding `CS(=O)(=O)c1ccc(-c2cncc(Oc3cccc(NC(=O)Nc4cccc(C(F)(F)F)c4)c3)n2)cc1`, the inhibition in test [1] stood at 90.8%. The IC50 in test [2] amounted to 1700 nM.

Consider `O=C(Nc1cccc(Oc2cncc(-c3ccsc3)n2)c1)Nc1cccc(C(F)(F)F)c1`, for which, in test [1], the inhibition was 96.2%. Further, in test [2], the IC50 came out at 1100 nM. Consider `COc1ccc(-c2cncc(Oc3cccc(NC(=O)Nc4cccc(C(F)(F)F)c4)c3)n2)cc1`, for which, in test [1], the inhibition is 95.5%. Besides, the half-maximal inhibitory concentration (IC50) in test [2] amounted to 1600 nM.

In the case of `O=C(Nc1cccc(Oc2cncc(Cl)n2)c1)Nc1cccc(C(F)(F)F)c1`, the half-maximal inhibitory concentration (IC50) in test [2] is 3500 nM.

In the case of `CC(C)c1ccc(NC(=O)Nc2cccc(Oc3cncc(-c4ccsc4)n3)c2)cc1`, the inhibition in test [1] was 99.2%. Also, the IC50 in test [2] was 870 nM.

As to `Cn1nc(C(C)(C)C)cc1NC(=O)Nc1cccc(Oc2cncc(-c3ccsc3)n2)c1`, the inhibition in test [1] was found to be 26.8%.

For `CC(C)(C)c1ccc(NC(=O)Nc2cccc(Oc3cncc(-c4ccc(S(C)(=O)=O)cc4)n3)c2)cc1`, the inhibition in test [1] worked out at 46.7%. With `CC(C)(C)c1ccc(NC(=O)Nc2cccc(Oc3cncc(-c4cncnc4)n3)c2)cc1`, in test [1], the inhibition was found to be 49.6%. The same measure, in the same setting: with `CC(C)(C)c1cc(NC(=O)Nc2cccc(Oc3cncc(-c4cncnc4)n3)c2)on1` the figure was 79.4%. In the case of `CC(C)(C)c1cc(NC(=O)Nc2cccc(Oc3cncc(-c4ccsc4)n3)c2)no1`, the inhibition in test [1] was 100%. The results for the IC50 in test [2], in test [3] and in test [4] were 39 nM, more than 2000 nM and more than 2000 nM, respectively. Turning to `Cn1cc(-c2cncc(Oc3cccc(NC(=O)Nc4cc(C(C)(C)C)on4)c3)n2)cn1`, the inhibition in test [1] came out at 101%. In addition, the concentration for half-maximal inhibition (IC50) in test [2] is 24 nM. For `CC(C)(C)c1ccc(NC(=O)Nc2cccc(Oc3cncc(-c4ccsc4)n3)c2)cc1`, the inhibition in test [1] turned out to be 27.7%. The same measure, in the same setting: with `CC(C)(C)c1cc(NC(=O)Nc2cccc(Oc3cncc(-c4ccsc4)n3)c2)on1` the figure was 69%; with `Nc1ccc(-c2cncc(-c3cncnc3)n2)cc1`, 77%. `CC(C)(C)c1cccc(NC(=O)Nc2cccc(Oc3cncc(Cl)n3)c2)c1`: the IC50 in test [2] is more than 100000 nM.

In the case of `O=C(Nc1cccc(Oc2cncc(-c3cncnc3)n2)c1)Nc1cccc(C(F)(F)F)c1`, the inhibition in test [1] is 69.3%.

Regarding `Cn1cc(-c2cncc(Oc3cccc(NC(=O)Nc4cc(C(C)(C)C)nn4C)c3)n2)cn1`, the inhibition in test [1] worked out at 61.1%. On the same count and under the same terms, as for `COc1ccc(-c2cncc(Oc3cccc(NC(=O)Nc4cc(C(C)(C)C)no4)c3)n2)cc1`, the figure is 37.2%; as for `Cn1nc(C(C)(C)C)cc1NC(=O)Nc1cccc(Oc2cncc(-c3ccc(F)cc3)n2)c1`, 26.9%. `COc1ccc(-c2cncc(Oc3cccc(NC(=O)Nc4ccc(C(C)C)cc4)c3)n2)cc1`: in test [1], the inhibition came to 98%. Further, the half-inhibitory concentration (IC50) in test [2] was 380 nM. As for `Cn1cc(-c2cncc(Oc3cccc(NC(=O)Nc4cc(C(C)(C)C)no4)c3)n2)cn1`, the inhibition in test [1] is 48.8%. The same measure, in the same setting: with `COc1ccc(-c2cncc(Oc3cccc(NC(=O)Nc4ccc(C(C)(C)C)cc4)c3)n2)cc1` the figure was 33.8%.

On to `CC(C)c1ccc(NC(=O)Nc2cccc(Oc3cncc(-c4ccc(S(C)(=O)=O)cc4)n3)c2)cc1`, for which, in test [1], the inhibition amounted to 96.9%. Also, in test [2], the IC50 is 420 nM. The corresponding values for `Cn1nc(C(C)(C)C)cc1NC(=O)Nc1cccc(Oc2cncc(-c3ccc(S(C)(=O)=O)cc3)n2)c1` are 94% and 490 nM. `CC(C)c1ccc(NC(=O)Nc2cccc(Oc3cncc(-c4ccc(F)cc4)n3)c2)cc1`: the inhibition in test [1] came out at 56.9%. On the same count and under the same terms, with `CC(C)(C)c1ccc(NC(=O)Nc2cccc(Oc3cncc(-c4ccc(F)cc4)n3)c2)cc1` the figure was 32.2%. Take `CC(C)(C)c1cc(NC(=O)Nc2cccc(Oc3cncc(-c4ccc(F)cc4)n3)c2)no1`: the inhibition in test [1] is 100%. Moreover, the figures for the IC50 in test [2], in test [3] and in test [4] were 22 nM, more than 2000 nM and more than 2000 nM, respectively.

In the case of `Nc1ccc(-c2cncc(Cl)n2)cc1`, in test [1], the inhibition stood at 47%.

For `O=C(Nc1cccc(Oc2cncc(-c3ccc(F)cc3)n2)c1)Nc1cccc(C(F)(F)F)c1`, in test [1], the inhibition was determined as 27.1%.

Turning to `CC(C)c1ccc(NC(=O)Nc2cccc(Oc3cncc(-c4cncnc4)n3)c2)cc1`, in test [1], the inhibition was 28.2%.
